Converted amounts (≈) assume the structure as drawn.
How the values were obtained:
[1] = test system: Trypanosoma cruzi; test: Antitrypanosomal activity against galactosidase gene containing Trypanosoma cruzi Tulahuen C2C4 trypomastigotes in rat L6 cells after 4 days; format: functional, organism-based; settings: Tulahuen C2C4, L6, 96 h
Summary of the method: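 L-6 myoblasts were seeded at 2000 cells/well in RPMI 1640 with 10% FBS and 2 mM L-glutamine. After 24 h, 5000 trypomastigotes were added with serial drug dilutions. Plates were kept at 37 °C in 5% CO₂ for 4 days. CPRG/Nonidet substrate was added and colour read at 540 nm after 2–4 h. IC50 was taken from the sigmoidal inhibition curve.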

[2] = Cytotoxicity against rat L6 cells after 4 days; format: cell-based; settings: read-out: MIC
Summary of the method: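 Uninfected L-6 myoblasts were run in the same format as the T. cruzi assay: RPMI 1640 with 10% FBS and 2 mM L-glutamine, same serial drug dilution, 37 °C, 5% CO₂. The MIC was judged microscopically after 4 days.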

[3] = Cytotoxicity against mouse peritoneal macrophages; format: cell-based, Macrophage; settings: read-out: MIC
[4] = test system: Plasmodium falciparum; test: Antiplasmodial activity against Plasmodium falciparum NF54 in human erythrocytes by [3H]hypoxanthine uptake; format: functional, organism-based; settings: NF54, 72 h
Summary of the method: (§1)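 [³H]hypoxanthine incorporation assay, modified. Infected human red cells were exposed to serial drug dilutions for 48 h at 37 °C under reduced O₂ and raised CO₂. [³H]hypoxanthine was then added and incubation continued for 24 h. Cells were harvested on glass-fibre filters and counted by liquid scintillation. IC50 was taken from the sigmoidal inhibition curve. Runs were in duplicate and repeated at least once.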

[5] = test system: Plasmodium falciparum; test: Antiplasmodial activity against Plasmodium falciparum K1 in human erythrocytes by [3H]hypoxanthine uptake; format: functional, organism-based; settings: K1, 72 h; summary of the method: as §1
[6] = test system: Trypanosoma brucei rhodesiense; test: Antitrypanosomal activity against Trypanosoma brucei rhodesiense STIB900 by Alamar blue assay; format: functional, organism-based
Summary of the method: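 Bloodstream parasites were grown in Minimum Essential Medium with 2-mercaptoethanol and 15% heat-inactivated horse serum, with serial drug dilutions, for 72 h at 37 °C in 5% CO₂. Alamar Blue was then added for 2–4 h more, and fluorescence read at excitation 530 nm and emission 590 nm. Signal was expressed as % of control to give IC50.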

[7] = test system: Leishmania donovani; test: Antileishmanial activity against Leishmania donovani MHOM-ET-67/L82 amastigotes in mouse peritoneal macrophages; format: functional, organism-based
Summary of the method: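 Mouse peritoneal macrophages in RPMI 1640 with 10% heat-inactivated FBS were infected after 24 h with amastigotes at 3:1 (parasite:macrophage). Free parasites were removed at 4 h. Drug was added the next day and cells incubated for 96 h at 37 °C in 5% CO₂. Slides were MeOH-fixed and Giemsa-stained, and the infected/noninfected ratio counted microscopically as % of control. IC50 was obtained by linear regression.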

IC50 [1] [µg/mL]	IC50 [4] [µg/mL]	IC50 [5] [µg/mL]	IC50 [6] [µg/mL]	IC50 [7] [µg/mL]	SMILES	MCC at 96 h [2] [µg/mL]	MCC [3] [µg/mL]
2.35 (≈ 5.6 µM)	4 (≈ 9.53 µM)	1.2 (≈ 2.86 µM)	3.46 (≈ 8.25 µM)	4.1 (≈ 9.77 µM)	COc1cc(OC)c(-c2ccc(OC)c3c(OC)cc(C)cc23)c2c1C(C)=N[C@@H](C)C2 [ANCISTROEALAINE A]	> 90	> 30
17.6 (≈ 43.2 µM)	0.79 (≈ 1.94 µM)	0.52 (≈ 1.28 µM)	2.03 (≈ 4.98 µM)	10 (≈ 24.5 µM)	COc1cc(OC)c2c(c1-c1ccc(O)c3c(OC)cc(C)cc13)C[C@H](C)N[C@H]2C [ANCISTROEALAINE B]	90	> 30
0.3 (≈ 1.15 µM)					O=C(Cn1ccnc1[N+](=O)[O-])NCc1ccccc1 [BENZNIDAZOLE]		

SMILES	IC50 [1] [µg/mL]	IC50 [4] [µg/mL]	IC50 [5] [µg/mL]	IC50 [6] [µg/mL]	IC50 [7] [µg/mL]	MCC at 96 h [2] [µg/mL]	MCC [3] [µg/mL]
Nc1nc(N)nc(Nc2ccc([As]3SCC(CO)S3)cc2)n1 (stereo unspecified) [MELARSOPROL]				0.0063			

From ChEMBL document CHEMBL1155616, “Ancistroealaines A and B, two new bioactive naphthylisoquinolines, and related naphthoic acids from Ancistrocladus ealaensis” (J Nat Prod, 2000)
